Activity calls are given as the source filed them. The rule behind the calls is not given here.
Legend:
[1] = test system: Strongylocentrotus purpuratus; assay: Agonist activity at NAADP receptor in sea urchin egg homogenate assessed as desensitization of NAADP-induced Ca2+ release at => 1 nM treated for 9 mins before NAADP challenge by Fluo-3 staining based fluorimetric assay; assay type: functional, tissue-based
Outline: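 Strongylocentrotus purpuratus egg homogenate (1.25% v/v) diluted in intracellular medium: 250 mM potassium gluconate pH 7.2, 0.5 mM ATP, 4 mM […], creatinine kinase, 3 μM Fluo-3; 17 °C. Ca2+ release read as fluorescence (ex 490/em 535 nm); EC50 from plateau maximum vs concentration, mean of ≥3 determinations. For desensitization, 9 min pretreatment, then 1 μM NAADP challenge; mean±SEM, n = 3.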

[2] = test system: Strongylocentrotus purpuratus; assay: Agonist activity at NAADP receptor in sea urchin egg homogenate assessed as fold increase in EC50 for induction of Ca2+ release relative to NAADP; assay type: functional, tissue-based
[3] = test system: Strongylocentrotus purpuratus; assay: Binding affinity to NAADP receptor in sea urchin microsomes assessed as fold increase in IC50 for displacement of [32P]NAADP from receptor relative to NAADP; conditions: Microsome
Outline: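 Competition binding in sea urchin egg homogenate: 0.2 nM [32P]NAADP plus seven competitor concentrations, incubated together 90 min at 4 °C, in triplicate. Filtered, washed, filter-bound radioactivity counted by liquid scintillation. IC50 from fitted curves over ≥3 experiments; fold value is relative to NAADP IC50.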

[4] = (§1) Agonist activity at NAADP receptor in sea urchin egg homogenate assessed as induction of Ca2+ release by Fluo-3 staining based fluorimetric assay; assay type: functional, Strongylocentrotus purpuratus
[5] = Displacement of [32P]NAADP from NAADP receptor in sea urchin microsomes after 90 mins by liquid scintillation counting; parameters: species or system Strongylocentrotus purpuratus, Microsome
Outline: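 Competition binding in sea urchin egg homogenate: 0.2 nM [32P]NAADP plus seven competitor concentrations, incubated together 90 min at 4 °C, in triplicate. Filtered, washed, filter-bound radioactivity counted by liquid scintillation.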

[6] = test system: Strongylocentrotus purpuratus; assay: as §1; assay type: functional
[7] = test system: Strongylocentrotus purpuratus; assay: Agonist activity at NAADP receptor in sea urchin egg homogenate assessed as induction of Ca2+ release at 2 nM by Fluo-3 staining based fluorimetric assay; assay type: functional, tissue-based

SMILES	fold change (FC) [2]	fold change (FC) [3]	EC50 [4] [µM]	IC50 [5] [µM]	Activity [6]	Activity [7]	Activity [1]
Nc1ncnc2c1ncn2[C@@H]1O[C@H](COP(=O)(O)OP(=O)(O)OC[C@@H]2O[C@H]([n+]3cc(C(=O)[O-])cc(C(=O)O)c3)[C@@H](O)[C@H]2O)[C@@H](O)[C@H]1OP(=O)(O)O	> 50000	> 60000	> 1000	> 100			Active
Nc1ncnc2c1ncn2[C@@H]1O[C@H](COP(=O)(O)OP(=O)(O)OC[C@@H]2O[C@H]([n+]3ccc(-c4ccccc4)c(C(=O)[O-])c3)[C@@H](O)[C@H]2O)[C@@H](O)[C@H]1OP(=O)(O)O	> 50000	540	> 1000	0.859			Active
Nc1ncnc2c1ncn2[C@@H]1O[C@H](COP(=O)(O)OP(=O)(O)OC[C@@H]2O[C@H]([n+]3cccc(C(=O)[O-])c3)[C@@H](O)[C@H]2O)[C@@H](O)[C@H]1OP(=O)(O)O					Dose-dependent effect		
CCCCc1cc[n+]([C@H]2O[C@@H](COP(=O)(O)OP(=O)(O)OC[C@H]3O[C@@H](n4cnc5c(N)ncnc54)[C@H](OP(=O)(O)O)[C@@H]3O)[C@H](O)[C@@H]2O)cc1C(=O)[O-]	> 50000	303	> 1000	0.465			Active

Continued, in another order:

fold change (FC) [2]	fold change (FC) [3]	EC50 [4] [µM]	IC50 [5] [µM]	Activity [6]	Activity [7]	SMILES	Activity [1]
235	88	4.41	0.141			Nc1cc[n+]([C@H]2O[C@@H](COP(=O)(O)OP(=O)(O)OC[C@H]3O[C@@H](n4cnc5c(N)ncnc54)[C@H](OP(=O)(O)O)[C@@H]3O)[C@H](O)[C@@H]2O)cc1C(=O)[O-]	Active
2200	93	42.2	0.149	Dose-dependent effect		Cc1cc[n+]([C@H]2O[C@@H](COP(=O)(O)OP(=O)(O)OC[C@H]3O[C@@H](n4cnc5c(N)ncnc54)[C@H](OP(=O)(O)O)[C@@H]3O)[C@H](O)[C@@H]2O)cc1C(=O)[O-]	Active
2.3	1.2	0.043	0.0019	Dose-dependent effect	Active	Cc1cc(C(=O)[O-])c[n+]([C@H]2O[C@@H](COP(=O)(O)OP(=O)(O)OC[C@H]3O[C@@H](n4cnc5c(N)ncnc54)[C@H](OP(=O)(O)O)[C@@H]3O)[C@H](O)[C@@H]2O)c1	Active
1.5	1.1	0.0274	0.0017	Dose-dependent effect	Active	Nc1cc(C(=O)[O-])c[n+]([C@H]2O[C@@H](COP(=O)(O)OP(=O)(O)OC[C@H]3O[C@@H](n4cnc5c(N)ncnc54)[C@H](OP(=O)(O)O)[C@@H]3O)[C@H](O)[C@@H]2O)c1	Active
18	23	0.352	0.037			CCc1cc(C(=O)[O-])c[n+]([C@H]2O[C@@H](COP(=O)(O)OP(=O)(O)OC[C@H]3O[C@@H](n4cnc5c(N)ncnc54)[C@H](OP(=O)(O)O)[C@@H]3O)[C@H](O)[C@@H]2O)c1	Active
90	11	1.69	0.018			[N-]=[N+]=Nc1cc(C(=O)[O-])c[n+]([C@H]2O[C@@H](COP(=O)(O)OP(=O)(O)OC[C@H]3O[C@@H](n4cnc5c(N)ncnc54)[C@H](OP(=O)(O)O)[C@@H]3O)[C@H](O)[C@@H]2O)c1	Active
